Source: PubChem (several laboratories)
An excerpt weighted towards active compounds, which were near 2.9% of everything screened.
NALP1 yeast inh: inhibitors of NALP1 inflammasome in yeast | AID 2071 | actives 0.61% (n = 280,000) | inhibition, % at 10 µM | S. cerevisiae NALP1/ASC/caspase-1 growth, X-gal OD620, 72 h; in the data active means inhibition mostly above about 24%, no sharp cut-off; inactive means mostly below about 32%
SUMO HTRF inh: inhibitors of human SUMOylation (UBC9) | actives 0.36% (n = 290,000) | inhibition, % at 35 µM | HTRF SUMOylation assay, SAE1/SAE2 + UBC9, in vitro; in the data active means inhibition above about 50%, passing the limit was not always enough
Target sequence (P63279 whole entry, looked up): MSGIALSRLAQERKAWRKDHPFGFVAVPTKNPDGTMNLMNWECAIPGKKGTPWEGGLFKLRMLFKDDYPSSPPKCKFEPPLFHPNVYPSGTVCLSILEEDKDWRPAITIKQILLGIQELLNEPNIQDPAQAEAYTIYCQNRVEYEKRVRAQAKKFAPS
IMP-1 inh: blocks Pseudomonas aeruginosa IMP-1 metallo-beta-lactamase; purified IMP-1, nitrocefin hydrolysis, epi-absorbance fluorescence; AID 1556; actives 0.45% (n = 290,000); inhibition, % at 5.6 µM;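 active means inhibition above the mean plus 3 SD of all compounds in the same screening run, cut at about 4.5% in these data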
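System: purified IMP-1 / Input: IMP-1 dispensed at 0.2 nM / Medium: 50 mM HEPES pH 7.1, 50 µM ZnSO4, 0.05% Brij 35 / Timing: 15 min enzyme–compound preincubation, then 25 min nitrocefin reaction, 25 °C / Technique: plate fluorescence quenching by hydrolysis product, ex 480/em 530 nm / Repeats: singlicate testing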
VIM-2 inhibitor: inhibitors of Pseudomonas aeruginosa VIM-2 metallo-beta-lactamase | AID 1527 | inhibition, % at 5.6 µM | purified VIM-2, nitrocefin hydrolysis, epi-absorbance fluorescence | actives 0.89% (n = 290,000);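 active means inhibition above the mean of all tested compounds plus 3 SD, cutoff set per screening run, cut at about 7.5% in these data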;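 further: red hydrolysis product quenches plate fluorescence so inhibitors raise well fluorescence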
DNA FID counter: displaces DNA intercalator in HCV helicase counter-screen; DNA fluorescent intercalator displacement, fluorescence; inhibition, % at 7.9 µM; AID 1845; actives 0.17% (n = 290,000); in the data active means inhibition above about 37%;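 further: higher means more ethidium bromide displaced from hairpin DNA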
Mot1-301 SUMO: blocks SUMOylation pathway, rescuing yeast Mot1-301 growth; S. cerevisiae Mot1-301 growth rescue, ATP luminescence, 38.5C; percent above DMSO median, 100 means doubled; growth rescue, % at 18.8 µM; actives 1% (n = 320,000); AID 2716;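 active means every valid replicate shows activation above 250% relative to neutral control wells; inactive means the rest, any valid replicate at or below 250%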
Of the large screens only hits and unclear results are named; the others gave an inactive call.

COc1cc(Br)cc(C=Nc2cccc(C(F)(F)F)c2)c1O	Mot1-301 SUMO 326
c1ccc(COc2ccc(OCCCCN3CCCCC3)cc2)cc1	DNA FID counter 44.4
COCCNC(=O)CSc1ccccc1C(=O)NCC1CCCCC1	Mot1-301 SUMO active
O=C(COc1ccc(Cl)cc1Cl)NCCCn1ccnc1	none
Nc1nnc(SC2CC(=O)N(c3ccccc3)C2=O)s1 (centres undefined)	NALP1 yeast inh 36.7
O=C(/C=C/c1ccc(Br)cc1)c1ccc(NC2=NCCCS2)cc1	DNA FID counter 36.9
O=C1C=C(c2cccc3c2oc2ccccc23)C[C@@H](c2ccc(F)cc2)C1	none (no result: NALP1 yeast inh, SUMO HTRF inh, IMP-1 inh, VIM-2 inhibitor, DNA FID counter)
O=C(OCc1cc([N+](=O)[O-])cc2c1OCOC2)c1ccc2ccccc2n1	Mot1-301 SUMO 292
Cc1ccc(C2c3[nH]c4ccccc4c3C[C@H]3C(=O)N(c4ccccc4C(=O)N4CCC[C@H]4C(=O)O)C(=O)N23)cc1 (some centres undefined)	Mot1-301 SUMO 605
COC(C[C@H]1O[C@H]1[C@H](O)[C@@H](C)OCc1ccccc1)OC	none (no result: NALP1 yeast inh, IMP-1 inh, VIM-2 inhibitor, DNA FID counter, Mot1-301 SUMO)
O=C(c1ccccc1)c1ccc(OCCOCCN2CCN(Cc3ccccc3)CC2)cc1	NALP1 yeast inh 38.0 (no result: Mot1-301 SUMO)
CN(C)c1ccc(C(C(=O)NC2CCCC2)N(C(=O)c2ccco2)C2CC2)cc1 (centres undefined)	none
Nc1nn2c(C(F)(F)F)cc(=O)[nH]c2c1N=Nc1cccc(F)c1	none
CCOC(=O)c1cnc2ccc(OCC)cc2c1NCCN1CCOCC1	none
CN(C(=O)COC(=O)c1cc[n+]([O-])cc1)c1ccccc1	none
CCCCCC#CCC#CCC#CCC#CCCCC(=O)O	SUMO HTRF inh 58
CC(=O)Nc1ccc(N2C(=O)CSC2c2ccc([N+](=O)[O-])cc2)cc1 (centres undefined)	none
OCCCCNCc1ccc(OCc2ccccc2Cl)cc1	none
Cc1ccc2cccc(NC(=S)NC(=O)c3ccnn3C)c2n1	none
CN(C)CCNS(=O)(=O)c1ccc2c3c(cccc13)C(=O)N2	SUMO HTRF inh 53
CCOc1ccc(NS(=O)(=O)c2cccc(C(=O)N(C)Cc3ccco3)c2)cc1	none (no result: NALP1 yeast inh, SUMO HTRF inh, IMP-1 inh, VIM-2 inhibitor, DNA FID counter)
CC(C)n1c(O)c(N=NC(=O)Cc2csc(N3CCOCC3)n2)c2ccccc21	none
COC(=O)c1ccc(NS(=O)(=O)c2ccccc2)o1	IMP-1 inh 4.9
COc1ccc(S(N)(=O)=O)cc1-c1nnc2c3ccccc3c(C)nn12	Mot1-301 SUMO 304 (no result: NALP1 yeast inh)
CCOC(=O)c1ccc2c(c1)nc(SCC(=O)N1CCCCC1)n2CC	Mot1-301 SUMO 293
CCOC(=O)c1nc2ccccc2c(=O)[nH]1	NALP1 yeast inh 42.7
COc1ccc(/C=N/NC(=O)c2ccco2)cc1Cn1nc(C)cc1C	none
CCOC(=O)N1CCN(C(=S)NC(=O)c2cncc(Br)c2)CC1	IMP-1 inh 5.4
COc1ccc(N(C)C(=O)c2cc3c(Cl)nc4ccccc4c3s2)cc1	none
CCC(C)N(C(=O)COC(=O)Cc1n[nH]c(=O)c2ccccc12)C1CCS(=O)(=O)C1 (centres undefined)	NALP1 yeast inh 26
CCOc1ccccc1Oc1c(C)oc2c(CN3CCN(C)CC3)c(O)ccc2c1=O	SUMO HTRF inh 50
Cn1nccc1NC(=O)Nc1cccc(Br)c1	SUMO HTRF inh 65
Cc1cc(C)c2cc(C(=O)Nc3ccc(C)c(F)c3)[nH]c2c1	Mot1-301 SUMO 340
CCN(CC)CCNc1nc(SC)nc2sc3c(c12)CCN(C)C3	VIM-2 inhibitor 11
CS(=O)(=O)N1CCN(c2ccccc2NC(=O)C(c2ccccc2)c2ccccc2)CC1	NALP1 yeast inh 43
COCCN1CCN(Cc2cn[nH]c2-c2cc3ccccc3o2)CC1	none
Cc1cc(=O)oc2c3c(cc(OCC(=O)NCc4ccncc4)c12)OC(C)(C)CC3	none
CC1(C)CC(=O)c2cnc(NCC3CCCO3)nc2C1 (centres undefined)	IMP-1 inh 6.0
CCOC(=O)C1CCCN(C2CC(=O)N(c3cccc(C(F)(F)F)c3)C2=O)C1 (centres undefined)	NALP1 yeast inh 59
O=C(CSc1ccc2nnc(-c3cccnc3)n2n1)Nc1ccccc1	none
CN(C)Cc1cc(C(C)(C)c2cc(CN(C)C)c(O)c(CN(C)C)c2)cc(CN(C)C)c1O	DNA FID counter 38
Cc1cc(C)n2c(nc3ccccc32)c1C(=O)NN	none
CSc1nc(NCc2ccccc2)c2c3c(sc2n1)CN(C)CC3	none
COc1ccc(Cc2noc(CN(C)CCN3CCc4ccccc4C3)n2)cc1OC	NALP1 yeast inh 29
O=S(=O)(CC(CN1CCCC1)N1CCCC1)c1ccc2ccccc2c1 (centres undefined)	NALP1 yeast inh 52
O=C(c1cccc([N+](=O)[O-])c1)N1CCN(S(=O)(=O)/C=C/c2ccccc2)CC1	none (no result: NALP1 yeast inh, SUMO HTRF inh, IMP-1 inh, VIM-2 inhibitor, DNA FID counter)
CCCCC(=O)N/N=C/c1ccc(-c2ccc([N+](=O)[O-])cc2)o1	none
CCOC(=O)CSc1nc2ccccc2c(=O)[nH]1	none (no result: NALP1 yeast inh)
CC(c1ccccc1)n1c(Cn2ncc3ccccc3c2=O)n[nH]c1=S (centres undefined)	none
Nc1nnc(CC(=O)N/N=C/c2cc([N+](=O)[O-])cc(Br)c2O)s1	SUMO HTRF inh 99
CC(CS(=O)(=O)c1ccc2ccccc2c1)N1CCN(C2CCCCC2)CC1 (centres undefined)	none (no result: NALP1 yeast inh, SUMO HTRF inh, Mot1-301 SUMO)
Cc1ccc(C(=O)Nc2nnc(COc3ccccc3)s2)cc1	none
O=C(Nc1ccc(S(=O)(=O)N2CCCC2)cc1)c1cccc(OC(F)F)c1	none (no result: NALP1 yeast inh, SUMO HTRF inh, IMP-1 inh, VIM-2 inhibitor, DNA FID counter)
O=C(O)CC/C(=C\c1ccc2c(c1)OCO2)c1nc2ccccc2s1	VIM-2 inhibitor 11.0
Cc1c(OCC(=O)N[C@@H](Cc2ccccc2)C(=O)O)ccc2c3c(c(=O)oc12)CCC3	VIM-2 inhibitor 12
COc1cccc(NC(C)C(=O)Nc2cc([N+](=O)[O-])ccc2Cl)c1 (centres undefined)	none
Cc1nn(-c2ccccc2)c(OC(=O)c2cccs2)c1S(=O)(=O)c1ccccc1	none
Cc1cc(C)cc(N(CC(=O)NCC2CCCO2)C(=O)CN2C(=O)COc3ccccc32)c1 (centres undefined)	NALP1 yeast inh 22.8
O=C(NCCN1CCCC1=O)C1CCC(=O)N(CCc2ccc(Cl)cc2)C1 (centres undefined)	NALP1 yeast inh 32.5
CN(C)C(=O)/C(=C/c1ccc(-c2cccc([N+](=O)[O-])c2)o1)NC(=O)c1ccccc1	none
COc1cc2nc(NCC3CCCO3)n3nc(-c4cccnc4)nc3c2cc1OC (centres undefined)	NALP1 yeast inh 37.2
Cc1ccccc1N1C(=O)CC(c2c[nH]c3ccccc23)C1=O (centres undefined)	NALP1 yeast inh 23.1
COc1ccc(NC(=O)CSc2nnc(Cc3ccc(C)cc3)c(=O)n2N)cc1	none (no result: NALP1 yeast inh, SUMO HTRF inh, IMP-1 inh, VIM-2 inhibitor, DNA FID counter)
